Assay results as given in the M2OR odorant receptor database.

What was measured:
Details in all cases: stereoisomer not certain
UniProt Q8VGL0 = biological target: T1, UniProt Q8VGL0
T1 sequence (whole entry): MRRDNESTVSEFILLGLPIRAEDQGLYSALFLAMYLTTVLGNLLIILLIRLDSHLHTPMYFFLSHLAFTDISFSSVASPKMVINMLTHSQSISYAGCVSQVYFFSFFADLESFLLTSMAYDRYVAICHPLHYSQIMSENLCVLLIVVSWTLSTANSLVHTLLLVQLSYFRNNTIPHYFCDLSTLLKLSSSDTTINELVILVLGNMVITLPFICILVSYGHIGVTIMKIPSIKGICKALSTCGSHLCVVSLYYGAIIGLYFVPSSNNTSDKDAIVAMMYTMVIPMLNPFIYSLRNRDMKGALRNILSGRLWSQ
Method in brief: (§1)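 Transient luciferase assays in mammalian cell lines were common, though methods varied by source. The values come from published papers and their supplementary material, with extra details from the original authors when needed. Responsive refers to a measured signal the original authors judged statistically different from baseline, and non-responsive (inactive) to the remainder.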

UniProt Q8VGU3 = biological target: T2, UniProt Q8VGU3
T2 sequence (whole entry): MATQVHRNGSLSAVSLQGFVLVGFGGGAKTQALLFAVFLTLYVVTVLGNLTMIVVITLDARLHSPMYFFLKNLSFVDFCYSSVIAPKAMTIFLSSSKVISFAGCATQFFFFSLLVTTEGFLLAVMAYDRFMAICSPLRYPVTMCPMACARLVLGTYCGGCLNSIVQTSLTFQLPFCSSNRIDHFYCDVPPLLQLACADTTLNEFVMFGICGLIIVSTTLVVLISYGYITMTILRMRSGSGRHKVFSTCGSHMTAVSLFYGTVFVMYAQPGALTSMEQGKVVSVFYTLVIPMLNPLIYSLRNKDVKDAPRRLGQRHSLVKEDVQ
Method in brief: as §1

UniProt Q8VGV7 = biological target: T3, UniProt Q8VGV7
T3 sequence (whole entry): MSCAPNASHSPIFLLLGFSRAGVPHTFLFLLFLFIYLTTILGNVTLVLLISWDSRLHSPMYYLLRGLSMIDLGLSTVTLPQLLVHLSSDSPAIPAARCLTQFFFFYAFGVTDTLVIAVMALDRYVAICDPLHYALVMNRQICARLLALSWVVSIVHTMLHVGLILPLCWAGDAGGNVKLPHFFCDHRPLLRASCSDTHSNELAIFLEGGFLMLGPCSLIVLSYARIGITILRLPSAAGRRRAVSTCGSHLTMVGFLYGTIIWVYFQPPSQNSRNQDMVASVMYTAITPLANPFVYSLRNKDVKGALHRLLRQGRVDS
Method in brief: as §1

UniProt Q8VGX3 = biological target: T4, UniProt Q8VGX3
T4 sequence (whole entry): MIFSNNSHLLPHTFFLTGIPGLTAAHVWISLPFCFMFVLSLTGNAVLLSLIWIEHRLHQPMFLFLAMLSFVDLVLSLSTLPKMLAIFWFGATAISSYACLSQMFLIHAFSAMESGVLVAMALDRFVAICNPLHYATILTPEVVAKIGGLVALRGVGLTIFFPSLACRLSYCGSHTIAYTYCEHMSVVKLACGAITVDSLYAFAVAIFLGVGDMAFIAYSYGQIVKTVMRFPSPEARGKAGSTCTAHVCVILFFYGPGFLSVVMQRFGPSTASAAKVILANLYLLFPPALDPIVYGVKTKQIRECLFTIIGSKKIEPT
Method in brief: as §1

UniProt Q8VGX5 = biological target: T5, UniProt Q8VGX5
T5 sequence (whole entry): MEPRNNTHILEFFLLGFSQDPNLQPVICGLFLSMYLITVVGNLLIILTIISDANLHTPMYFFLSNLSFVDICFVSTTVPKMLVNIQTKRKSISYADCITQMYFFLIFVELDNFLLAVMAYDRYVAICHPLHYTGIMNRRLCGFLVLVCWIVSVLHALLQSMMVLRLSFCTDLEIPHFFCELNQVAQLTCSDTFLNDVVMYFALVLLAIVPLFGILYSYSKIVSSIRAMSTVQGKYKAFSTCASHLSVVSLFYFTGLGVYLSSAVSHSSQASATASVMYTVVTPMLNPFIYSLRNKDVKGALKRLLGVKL
Method in brief: as §1

UniProt Q8VGZ2 = biological target: T6, UniProt Q8VGZ2
T6 sequence (whole entry): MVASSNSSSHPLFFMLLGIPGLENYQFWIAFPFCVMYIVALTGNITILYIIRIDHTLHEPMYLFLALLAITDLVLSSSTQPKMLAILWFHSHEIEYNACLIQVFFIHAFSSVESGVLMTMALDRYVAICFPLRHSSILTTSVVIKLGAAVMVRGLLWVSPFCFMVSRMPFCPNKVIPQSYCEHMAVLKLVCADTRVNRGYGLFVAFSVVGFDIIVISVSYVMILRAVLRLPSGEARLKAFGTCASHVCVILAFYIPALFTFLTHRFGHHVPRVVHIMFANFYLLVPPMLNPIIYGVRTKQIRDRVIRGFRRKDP
Method in brief: as §1

UniProt Q8VGZ7 = biological target: T7, UniProt Q8VGZ7
T7 sequence (whole entry): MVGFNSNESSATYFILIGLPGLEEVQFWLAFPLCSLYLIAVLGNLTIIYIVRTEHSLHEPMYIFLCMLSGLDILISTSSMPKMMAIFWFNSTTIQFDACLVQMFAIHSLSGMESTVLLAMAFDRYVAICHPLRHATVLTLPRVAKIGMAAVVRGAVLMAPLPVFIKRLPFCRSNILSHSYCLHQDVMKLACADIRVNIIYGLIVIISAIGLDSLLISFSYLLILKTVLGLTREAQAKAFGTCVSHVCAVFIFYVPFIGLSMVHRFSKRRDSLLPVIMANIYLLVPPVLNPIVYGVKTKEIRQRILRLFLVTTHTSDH
Method in brief: as §1

UniProt Q8VH16 = biological target: T8, UniProt Q8VH16
T8 sequence (whole entry): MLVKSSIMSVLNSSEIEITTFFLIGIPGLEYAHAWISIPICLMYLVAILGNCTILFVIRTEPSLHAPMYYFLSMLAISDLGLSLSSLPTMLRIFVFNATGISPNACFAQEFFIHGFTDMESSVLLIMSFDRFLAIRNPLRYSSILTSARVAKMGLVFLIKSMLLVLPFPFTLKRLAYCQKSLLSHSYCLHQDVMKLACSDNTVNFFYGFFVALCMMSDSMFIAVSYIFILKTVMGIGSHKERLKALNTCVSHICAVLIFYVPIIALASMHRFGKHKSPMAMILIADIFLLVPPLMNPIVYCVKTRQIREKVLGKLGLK
Method in brief: as §1

UniProt Q8VH20 = biological target: T9, UniProt Q8VH20
T9 sequence (whole entry): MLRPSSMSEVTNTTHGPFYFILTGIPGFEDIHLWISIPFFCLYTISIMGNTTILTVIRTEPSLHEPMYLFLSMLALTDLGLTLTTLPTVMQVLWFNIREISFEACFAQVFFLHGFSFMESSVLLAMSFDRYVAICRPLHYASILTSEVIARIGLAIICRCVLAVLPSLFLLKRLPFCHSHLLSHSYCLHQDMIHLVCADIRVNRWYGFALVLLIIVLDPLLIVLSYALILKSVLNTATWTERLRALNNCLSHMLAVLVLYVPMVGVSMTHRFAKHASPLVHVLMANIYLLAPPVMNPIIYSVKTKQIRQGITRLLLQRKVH
Method in brief: as §1

Measured: odorant receptor agonist call;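 further: active if original authors judged signal statistically different from baseline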

O=Cc1ccccc1
inactive: all assays above

C=C(C)C1CC=C(C=O)CC1 (stereo not drawn)
inactive: all assays above
